High-throughput results: PubChem BioAssay, several laboratories
The list is not random: actives were taken first. Their share in the collection is about 3.8%.
MC4R barr agon: agonists of human melanocortin 4 receptor (MC4R) beta-arrestin. P32245. U2OS MC4R beta-arrestin complementation, luminescence; percent of melanotan II response, DMSO zero. activation, % at 8.9 µM. actives 0.98% (n = 360,000);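 active = activation above a per-plate cutoff, the mean activation of sample wells on that plate plus 3 SD, cut at about 8% in these data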
Beta apoptosis: beta cell apoptosis inhibition; AID 435005; protection from apoptosis, % (no concentration beside the values); INS-1E cytokine-induced death, ATP luminescence, 48 h; percent of positive-control rescue, neutral wells zero; actives 0.8% (n = 300,000);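 active = Every replicate reaches about 75%, or at least half do and their mean reaches it too, limit read from the data; inconclusive = At least half of replicates reach the limit but their mean does not; inactive = Under half of replicates reach the limit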;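 note: 0% = cytokine-treated negative control wells and 100% = positive control rescue; higher means more ATP so stronger rescue from cytokine killing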
TMEM16A inh: mouse TMEM16A channel inhibition, primary screen; AID 588511; actives 1.2% (n = 310,000); normalized B-score (activity score, 25-100; higher = stronger inhibition) at 10 µM; HEK293 TMEM16A/YFP iodide influx fluorescence, ionomycin;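 active = ratio plate-corrected score three or more library SD toward inhibition, starting fluorescence score within five deviations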;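 note: score derived from kinetic fluorescence span divided by baseline fluorescence per well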
Target sequence (Q8BHY3 whole entry, looked up): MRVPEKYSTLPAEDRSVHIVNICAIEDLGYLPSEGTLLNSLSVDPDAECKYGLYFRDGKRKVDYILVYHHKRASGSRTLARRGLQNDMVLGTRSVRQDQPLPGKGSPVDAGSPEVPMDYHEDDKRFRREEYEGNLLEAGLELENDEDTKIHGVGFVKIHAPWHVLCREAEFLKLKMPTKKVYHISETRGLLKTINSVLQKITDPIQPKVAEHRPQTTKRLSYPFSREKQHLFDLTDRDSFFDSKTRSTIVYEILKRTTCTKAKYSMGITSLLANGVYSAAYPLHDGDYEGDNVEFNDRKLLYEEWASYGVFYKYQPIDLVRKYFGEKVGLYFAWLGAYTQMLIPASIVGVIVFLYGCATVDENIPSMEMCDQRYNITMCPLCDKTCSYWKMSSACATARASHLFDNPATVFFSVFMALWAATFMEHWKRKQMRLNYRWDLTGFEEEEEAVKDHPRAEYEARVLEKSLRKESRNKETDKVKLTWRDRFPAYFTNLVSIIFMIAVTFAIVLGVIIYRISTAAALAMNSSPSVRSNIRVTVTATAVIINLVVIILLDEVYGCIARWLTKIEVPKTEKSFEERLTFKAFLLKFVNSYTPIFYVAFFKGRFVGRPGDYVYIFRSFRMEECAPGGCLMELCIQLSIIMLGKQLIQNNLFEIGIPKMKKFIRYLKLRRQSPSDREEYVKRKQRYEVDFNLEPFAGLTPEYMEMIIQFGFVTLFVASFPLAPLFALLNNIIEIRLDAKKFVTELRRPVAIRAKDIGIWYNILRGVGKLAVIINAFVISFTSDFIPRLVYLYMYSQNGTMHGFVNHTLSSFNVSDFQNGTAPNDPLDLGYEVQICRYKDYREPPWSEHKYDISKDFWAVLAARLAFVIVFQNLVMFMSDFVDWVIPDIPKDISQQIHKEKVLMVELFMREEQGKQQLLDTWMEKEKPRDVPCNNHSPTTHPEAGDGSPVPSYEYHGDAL
ANO1 activ: activators or potentiators of mouse TMEM16A chloride channel | HEK293 TMEM16A/YFP-H148Q/I152L, iodide quench fluorescence; active compounds read low | B-score at 10 µM | actives 0.3% (n = 340,000) | AID 623877;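 active = fluorescence-ratio B-score plate-corrected deviation score at least 3 library SD below zero, with starting fluorescence score within 5 deviations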;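 note: channel opened by trigger with iodide after compound preincubation; score built on the fluorescence ratio of max minus min over baseline; more negative score means more quench and so TMEM16A activation or potentiation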
MC4R antag cAMP: blocks human MC4R cAMP signaling | P32245 | MC4R-expressing cells, MTII-stimulated cAMP, LANCE TR-FRET | inhibition, % at 6.5 µM | actives 0.48% (n = 360,000) | AID 540295;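 active = inhibition above its plate's cutoff, the mean of tested wells on that plate plus 3 SD, cut at about 29% in these data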;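 note: 0% = Melanotan II alone and 100% = Melanotan II plus saturating MCL0020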
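System – human MC4R-expressing U2OS cells · Also added – Melanotan II · Dosing – one concentration, 6.5 µM nominal · Timing – 30-min compound, 1-h challenge, 1-h detection, room temperature · Measured by – Eu-cAMP/anti-cAMP TR-FRET, emission 671 nm · Replicates – singlicate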
CSC inhib: cancer stem cell inhibition. actives 1.1% (n = 300,000). cancer stem cell-like cells viability, luminescence. inhibition, % at 7.5 µM; in the data active = inhibition above about 75%; inconclusive = no clear call, values can overlap the other calls; tested in HMLE shEcad cells
An asterisk follows results filed as active; i = inactive; ? = inconclusive; nt = no result shown.

SMILES	MC4R barr agon	Beta apoptosis	TMEM16A inh	ANO1 activ	MC4R antag cAMP	CSC inhib
O=C(/C=C/c1ccc2c(c1)OCCO2)N1CCN(c2ccc(F)cc2)CC1	-1	5	i	i	2	-1
CC1Oc2cc3oc4c(O)c(O)ccc4c(=O)c3c(O)c2C1(C)C (stereo unspecified)	2	-1	100*	i	-17	0
COc1ccc(N2CCN(C(=O)CN3CCN(c4nc(-c5ccc(F)cc5)cs4)CC3)CC2)cc1	-2	45	25*	i	8	1
COc1cccc(-c2csc(N3CCN(CC(=O)NNC(=O)c4ccc(Br)cc4)CC3)n2)c1	10.0*	-1	i	i	-5	-8
CC(=O)Nc1ccc(-c2csc(NC(=O)CCCc3cccs3)n2)cc1	-3	2	i	i	11	75*
COC(=O)CSc1nc2ccc(NC(=O)c3ccccc3C(=O)N3CCOCC3)cc2s1	-3	1	i	i	14	-14
C=CCc1cc(C=Nc2ccc(N3CCOCC3)cc2)cc(OCC)c1O	-3	nt	nt	i	3	nt
COc1cccc(OC)c1C(=O)OCC(=O)N(c1ccccc1)C1CCCCC1	0	6	nt	i	-2	70
CC1CC1C(=O)N1CCN(S(=O)(=O)c2cc(C(F)(F)F)cc(C(F)(F)F)c2)CC1 (stereo unspecified)	-1	3	nt	i	6	79*
COc1cccc(-c2csc(N3CCN(CC(=O)NNC(=O)c4ccc(Cl)cc4)CC3)n2)c1	8.8*	-2	i	i	0	9
CCCS(=O)(=O)N1CCN(C2CCC(C)CC2)CC1 (stereo unspecified)	-2	-8	i	i	-1	16
C[C@H](CO)N1C[C@H](C)[C@@H](CN(C)C(=O)Nc2ccc(C(F)(F)F)cc2)Oc2c(NS(=O)(=O)c3ccccc3)cccc2C1=O	-1	-5	nt	i	4	nt
CCN(CC)CCNc1ncnc2c1sc1nc(N3CCOCC3)c3c(c12)CC(C)(C)SC3	0	103*	i	i	8	?
FC(F)(F)c1nc2ccccc2n2c(-c3ccc(Cl)cc3)nnc12	-3	101*	i	i	7	nt
CCCOc1ccc(N)cc1N	-3	99*	i	i	-11	30
Nc1nc(Cl)nc2c1ncn2[C@H]1C[C@H](O)[C@@H](CO)O1	0	31	i	i	-2	76*
CCN1CCN(c2ccc(N3CCN(S(=O)(=O)c4cc([N+](=O)[O-])ccc4C)CC3)nn2)CC1	-2	nt	i	i	3	71
O=C(COc1ccccc1)Nc1nc(-c2cccs2)cs1	-2	-6	i	i	-1	nt
COc1cccc(/C=C2\SC(=O)N(CC(=O)NC3C=CS(=O)(=O)C3)C2=O)c1 (stereo unspecified)	-1	-9	i	i	1	-6
O=C(CCS(=O)(=O)c1ccccc1)Nc1nc(-c2cccs2)cs1	2	-12	i	-7.9*	-2	27
Cc1ccc2cc(C#N)c(N3CCCN(S(=O)(=O)c4ccc(F)cc4)CC3)nc2c1	-1	nt	i	-9.6*	10	-5
C[C@H](NS(=O)(=O)c1ccc(Cl)cc1)C(=O)OCC(=O)NCCc1ccc(S(N)(=O)=O)cc1	0	nt	nt	i	7	nt
Cc1cc(F)ccc1C(O)c1ncc(-c2ccc3ccccc3c2)[nH]1 (stereo unspecified)	1	nt	nt	nt	7	nt
CCCC(=O)N1CCC1(C)C(=O)Nc1ccc2c(c1)OCCO2 (stereo unspecified)	1	nt	nt	nt	-5	nt
Cc1ccc(C2CC(=O)C=C(O)C2)cc1 (stereo unspecified)	2	-5	100*	i	9	-8
CCCS(=O)(=O)N1CCN(C2Cc3ccccc3C2)CC1	-1	-4	i	-13*	4	-3
Cc1c(C(=O)N2CCN(c3ncccn3)CC2)oc2ccc(Cl)cc12	2	-3	nt	i	6	-4
O=[N+]([O-])c1cnc(Sc2ccncn2)s1	-4	109*	25*	i	35*	107*
CCS(=O)(=O)Nc1ccc(-c2cc(-c3ccccc3)c3cc(C)ccc3n2)cc1	0	5	i	i	4	85*
